Laboratory results: article PMC5019276 (International Journal of Nanomedicine, 2016)
≈ marks a conversion by molar mass, not a printed value.

Columns and labels:
HT-29 cells [1] = assay: In vitro cytotoxicity, MTT assay; type: cell-based; details: Homo sapiens, HT-29, read-out: IC50 (half maximal inhibitory concentration)
How it was run: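 HT-29 cells were grown in RPMI-1640 with 10% FBS and 1% penicillin/streptomycin. They were seeded at 3–5×10^4 cells/well and cultured 24 h at 37°C in humid 5% CO2. Drug-loaded and blank nanoparticles were then tested by MTT, with absorbance read at 490 nm. Viability (%) = absorbance of treated cells / absorbance of untreated cells × 100. Triplicates; mean ± SD (n=3).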

[2] = In vitro drug release by dialysis; type: physicochemical; details: pH 2.0, 5.0 and 6.8, after 72 hours
How it was run: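 Dialysis (MWCO 6–8 kDa): 2.5 mL of nanoparticle or free-drug solution (drug 0.2 mg/mL) against 10 mL medium. Media were 0.05 M glycine–HCl pH 2.0, 0.05 M phosphate pH 5.0 and 0.05 M phosphate pH 6.8, each with 1% ascorbic acid and 0.1% BHT. Stirred at 37°C for 72 h; 3.0 mL withdrawn at intervals and replaced. Drug measured by C18 HPLC at 420 nm. Run three times.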

HT-29 cells [3] = assay: Intracellular uptake by fluorescence microscopy; type: cell-based, Human; details: 7.5 μg/mL, 3 hours, 37°C
How it was run: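 HT-29 cells were seeded at 2.5×10^4 cells/well and incubated overnight at 37°C in 5% CO2. They were exposed to free drug or drug-loaded nanoparticles at 7.5 μg/mL for 3 h at 37°C, with untreated and blank-nanoparticle controls. Cells were rinsed three times with 37°C PBS. Imaging used fluorescence microscopy with 420–490 nm excitation and 490–560 nm emission.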

[4] = In vivo oral administration and pharmacokinetics; parameters: species or system rats; details: plasma, 100 mg/kg

COc1cc(/C=C/C(=O)CC(=O)/C=C/c2ccc(O)c(OC)c2)ccc1O [Cur, Curcumin]
IC50 (HT-29 cells [1]): 28.5 µg/mL (≈ 77.4 µM)
release after 72 hours (in words) [2]: completed its release/diffusion
fluorescence of cells (cell uptake) (HT-29 cells [3]): relatively faint
Cmax ([4]; male, Sprague Dawley, rat, po): 11000 ± 1170 ng/mL
MRT last ([4]; male, Sprague Dawley, rat, po): 4.33 ± 0.67 h
Tmax ([4]; male, Sprague Dawley, rat, po): 1 h
half-life ([4]; male, Sprague Dawley, rat, po): 0.9 ± 0.89 h
AUC0–24 hours ([4]; oral): 65120 ± 7420 ng·h/mL
